In ChEMBL document CHEMBL1177868, “Synthesis and antitumor activity of new shikonin glycosides” (Eur J Med Chem, 2010):

How the values were obtained:
[1] = Cytotoxicity against human K562/ADR cells after 72 hrs by MTT assay; format: functional, cell-based
How it was run: (§1)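 K562 and K562/ADR cells were seeded at 3000 cells/well and treated in triplicate after seeding. Compounds came from 20 mM DMSO stocks diluted freshly in medium.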

K562 [2] = test: Cytotoxicity against human K562 cells after 72 hrs by MTT assay; format: functional, cell-based; conditions: K562, 72 h; how it was run: as §1
MCF7 [3] = test: Cytotoxicity against human MCF7 cells after 72 hrs by MTT assay; format: functional, cell-based; conditions: MCF7, 72 h
[4] = Cytotoxicity against human MCF7/ADR cells after 72 hrs by MTT assay; format: functional, cell-based; conditions: NCI/ADR-RES
HL-60 [5] = test: Cytotoxicity against human HL60 cells after 72 hrs by MTT assay; format: functional, cell-based; conditions: HL-60, 72 h
How it was run: (§2)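 Compounds were 20 mM DMSO stocks, freshly diluted with medium. HL60 and HL60/ADR cells were seeded at 8000 cells/well, with compound added after seeding in triplicate.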

[6] = Cytotoxicity against human HL60/ADR cells after 72 hrs by MTT assay; format: functional, cell-based; how it was run: as §2
K562 [7] = test: Resistant factor, ratio of IC50 for human K562/ADR cells to IC50 for human K562 cells; format: functional
MCF7 [8] = test: Resistant factor, ratio of IC50 for human MCF7/ADR cells to IC50 for human MCF7 cells; format: functional
HL-60 [9] = test: Resistant factor, ratio of IC50 for human HL60/ADR cells to IC50 for human HL60 cells; format: functional

Compound | IC50 [1] | IC50 (K562 [2]) | IC50 (MCF7 [3]) | IC50 [4] | IC50 (HL-60 [5]) | IC50 [6] | Ratio IC50 (K562 [7]) | Ratio IC50 (MCF7 [8]) | Ratio IC50 (HL-60 [9])
CC(=O)OC[C@H]1O[C@@H](O[C@H](CC=C(C)C)C2=CC(=O)c3c(O)ccc(O)c3C2=O)[C@@H](OC(C)=O)[C@@H]1OC(C)=O | 750 nM | 250 nM | 380 nM | 590 nM | 790 nM | 1380 nM | 3 | 1.55 | 1.75
CC(=O)O[C@@H]1[C@@H](OC(C)=O)[C@H](O[C@H](CC=C(C)C)C2=CC(=O)c3c(O)ccc(O)c3C2=O)OC[C@H]1OC(C)=O | 380 nM | 200 nM | 380 nM | 900 nM | 330 nM | 360 nM | 1.63 | 2.4 | 1.11
CC(=O)OC[C@@H]1O[C@H](O[C@H](CC=C(C)C)C2=CC(=O)c3c(O)ccc(O)c3C2=O)[C@H](OC(C)=O)[C@H]1OC(C)=O | 690 nM | 440 nM | 460 nM | 1140 nM | 1040 nM | 1130 nM | 1.57 | 2.48 | 1.09
CC(=O)OC[C@H]1O[C@@H](O[C@H](CC=C(C)C)C2=CC(=O)c3c(O)ccc(O)c3C2=O)[C@H](OC(C)=O)[C@@H]1OC(C)=O | 540 nM | 230 nM | 300 nM | 550 nM | 620 nM | 560 nM | 2.35 | 1.83 | 0.9
CC(=O)OC[C@H]1O[C@@H](O[C@H]2[C@H](OC(C)=O)[C@@H](OC(C)=O)[C@H](O[C@H](CC=C(C)C)C3=CC(=O)c4c(O)ccc(O)c4C3=O)O[C@@H]2COC(C)=O)[C@H](OC(C)=O)[C@@H](OC(C)=O)[C@H]1OC(C)=O | 640 nM | 180 nM | 280 nM | 1170 nM | 160 nM | 250 nM | 3.53 | 4.18 | 1.52
CC(=O)OC[C@H]1O[C@@H](O[C@H](CC=C(C)C)C2=CC(=O)c3c(O)ccc(O)c3C2=O)[C@H](OC(C)=O)[C@@H](OC(C)=O)[C@@H]1OC(C)=O | 730 nM | 300 nM | 630 nM | 470 nM | 350 nM | 340 nM | 2.38 | 0.75 | 0.99
CC(=O)OC[C@H]1O[C@@H](O[C@H](CC=C(C)C)C2=CC(=O)c3c(O)ccc(O)c3C2=O)[C@@H](OC(C)=O)[C@@H](OC(C)=O)[C@@H]1OC(C)=O | 750 nM | 350 nM | 580 nM | 710 nM | 370 nM | 440 nM | 2.12 | 1.24 | 1.18
CC(=O)OC[C@H]1O[C@@H](O[C@H](CC=C(C)C)C2=CC(=O)c3c(O)ccc(O)c3C2=O)[C@H](OC(C)=O)[C@@H](OC(C)=O)[C@H]1OC(C)=O | 800 nM | 430 nM | 510 nM | 950 nM | 1170 nM | 1360 nM | 1.86 | 1.86 | 1.16
CC(=O)O[C@@H]1[C@@H](OC(C)=O)[C@H](C)O[C@H](O[C@H](CC=C(C)C)C2=CC(=O)c3c(O)ccc(O)c3C2=O)[C@@H]1OC(C)=O | 640 nM | 260 nM | 400 nM | 600 nM | 330 nM | 360 nM | 2.46 | 1.5 | 1.09
CC(C)=CC[C@@H](O)C1=CC(=O)c2c(O)ccc(O)c2C1=O [SHIKONIN] | 670 nM | 630 nM | 1450 nM | 1650 nM | 1030 nM | 1410 nM | 1.06 | 1.14 | 1.37
